Assay [1] addresses T1, Estrogen receptor (Homo sapiens) (UniProt P03372).
T1 sequence (whole entry): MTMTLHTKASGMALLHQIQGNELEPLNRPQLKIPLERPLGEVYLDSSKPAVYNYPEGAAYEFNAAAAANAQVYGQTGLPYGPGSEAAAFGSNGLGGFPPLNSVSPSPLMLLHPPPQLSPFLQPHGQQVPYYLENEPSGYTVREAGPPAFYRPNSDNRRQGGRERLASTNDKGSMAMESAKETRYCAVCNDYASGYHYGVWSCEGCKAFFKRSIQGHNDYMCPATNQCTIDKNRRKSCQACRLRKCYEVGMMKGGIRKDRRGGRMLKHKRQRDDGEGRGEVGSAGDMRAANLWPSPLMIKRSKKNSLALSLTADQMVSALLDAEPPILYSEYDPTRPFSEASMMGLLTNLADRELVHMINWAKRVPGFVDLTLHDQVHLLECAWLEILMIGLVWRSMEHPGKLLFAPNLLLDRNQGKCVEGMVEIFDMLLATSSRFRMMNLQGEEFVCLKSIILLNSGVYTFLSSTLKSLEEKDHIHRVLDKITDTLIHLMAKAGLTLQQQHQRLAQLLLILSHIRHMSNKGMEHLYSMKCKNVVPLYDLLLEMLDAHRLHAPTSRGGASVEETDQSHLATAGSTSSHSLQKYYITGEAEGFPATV
Kind of assay: Activation of the estrogen receptors of MCF-7-2a cells at 10e-6 M. The gist of the method:
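MCF-7-2a cells stably carrying ERE(wtc)luc, kept one week in DMEM with L-glutamine, antibiotics and dextran/charcoal-treated BCS (50 mL/L). Seeded at about 2.2 × 10^5 cells/mL in six-well plates; compound added after 24 h and cells incubated 50 h. Lysed 20 min at room temperature, luciferase luminescence read for 10 s (RLU), normalized to Bradford protein. Line value taken at 1 μM.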

For assay [2], the system named is Estrogen receptor alpha (Bos taurus). Kind of assay: Relative binding affinity to Estrogen receptor alpha in calf uterine cytosol compared to [3H]E2. Particulars: Uterus.

A value given as a limit tells only on which side of the number the result lay.

In ChEMBL document CHEMBL1136050, “Synthesis, structural evaluation, and estrogen receptor interaction of 2,3-diarylpiperazines” (J Med Chem, 2002) one finds Relative activation and relative binding affinity (RBA) data, which are given here for 22 molecules.

On to `COc1ccc([C@H]2NCCN[C@H]2c2ccc(OC)cc2F)c(F)c1`, for which the Relative activation in assay [1] is 4%.

Turning to `Oc1cc(Cl)c([C@H]2NCCN[C@H]2c2c(Cl)cc(O)cc2Cl)c(Cl)c1`, the Relative activation in assay [1] is 73%. Also, the relative binding affinity (RBA) in assay [2] amounted to 0.05. In the case of `COc1ccc([C@H]2NCCN[C@H]2c2ccc(OC)cc2)cc1`, the Relative activation in assay [1] turned out to be 5%. On the same count and under the same terms, then `CCN1CCN(CC)[C@@H](c2ccc(OC)cc2Cl)[C@H]1c1ccc(OC)cc1Cl`, with 0%. With `Oc1ccc([C@H]2NCCN[C@H]2c2ccc(O)cc2Cl)c(Cl)c1`, in assay [1], the Relative activation is 7%. The same molecule yielded a relative binding affinity (RBA) in assay [2] of less than 0.02. Regarding `CCN1CCN[C@H](c2ccc(OC)cc2F)[C@@H]1c1ccc(OC)cc1F`, the Relative activation in assay [1] stood at 3%.

In the case of `Oc1ccc([C@H]2NCCN[C@H]2c2ccc(O)cc2F)c(F)c1`, the Relative activation in assay [1] was 4%. The molecule also returned a relative binding affinity (RBA) in assay [2] of less than 0.02.

Regarding `COc1ccc([C@H]2NCCN[C@H]2c2c(Cl)cc(OC)cc2Cl)c(Cl)c1`, the Relative activation in assay [1] was determined as 3%. As for `CCN1CCN[C@H](c2ccc(O)cc2Cl)[C@@H]1c1ccc(O)cc1Cl`, in assay [1], the Relative activation was 74%. This molecule also displayed a relative binding affinity (RBA) in assay [2] of 0.42. For `CCN1CCN(CC)[C@@H](c2ccc(OC)cc2F)[C@H]1c1ccc(OC)cc1F`, the Relative activation in assay [1] turned out to be 7%. For `Oc1ccc([C@H]2NCCN[C@H]2c2ccc(O)cc2)cc1`, in assay [1], the Relative activation is -1%. In assay [2], this molecule showed a relative binding affinity (RBA) of less than 0.02. As for `COc1cc(Cl)c([C@H]2NCCN[C@H]2c2c(Cl)cc(OC)cc2Cl)c(Cl)c1`, the Relative activation in assay [1] was 5%.

In the case of `CCN1CCN(CC)[C@@H](c2ccc(O)cc2F)[C@H]1c1ccc(O)cc1F`, the Relative activation in assay [1] is 4%. The relative binding affinity (RBA) in assay [2] is 0.03.

Turning to `CCN1CCN(CC)[C@@H](c2ccc(OC)cc2)[C@H]1c1ccc(OC)cc1`, the Relative activation in assay [1] came to 4%.

Regarding `CCN1CCN[C@H](c2ccc(OC)cc2Cl)[C@@H]1c1ccc(OC)cc1Cl`, the Relative activation in assay [1] is 4%. In the case of `Oc1ccc(Cl)c([C@H]2NCCN[C@H]2c2c(Cl)ccc(O)c2Cl)c1Cl`, the Relative activation in assay [1] came to 12%. Further, in assay [2], the relative binding affinity (RBA) is less than 0.02. The like results for `CCN1CCN(CC)[C@@H](c2ccc(O)cc2Cl)[C@H]1c1ccc(O)cc1Cl` were, in that order, 37% and 0.17. With `CCN1CCN[C@H](c2ccc(O)cc2F)[C@@H]1c1ccc(O)cc1F`, in assay [1], the Relative activation is 34%. Moreover, the relative binding affinity (RBA) in assay [2] worked out at 0.06. With `COc1ccc(Cl)c([C@H]2NCCN[C@H]2c2c(Cl)ccc(OC)c2Cl)c1Cl`, in assay [1], the Relative activation turned out to be 8%. Same read-out and setting: as for `COc1ccc([C@H]2NCCN[C@H]2c2ccc(OC)cc2Cl)c(Cl)c1`, the figure is 1%.

Consider `CCN1CCN(CC)[C@@H](c2ccc(O)cc2)[C@H]1c1ccc(O)cc1`, for which, in assay [1], the Relative activation is 8%. In assay [2], the relative binding affinity (RBA) is less than 0.02.

`Oc1ccc([C@H]2NCCN[C@H]2c2c(Cl)cc(O)cc2Cl)c(Cl)c1`: in assay [1], the Relative activation was found to be 20%. This molecule gave a relative binding affinity (RBA) in assay [2] of less than 0.02.
